Calls of active or inactive are those of the source. The rule behind the calls is not given here.
What was measured:
[1] = molecular target: Glutamate receptor ionotropic, AMPA (Rattus norvegicus) (UniProt P19491+P19492+P19493+P19490); test: Inhibition of kainate induced [45Ca]2+ uptake in rat cerebellar granule cells expressing AMPA receptor at 32 uM; format: functional
How it was run: (§1)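 Primary rat cerebellar granule neurons preincubated 30 min with compound in BSS (HEPES, pH 7.3). Then exposed at room temperature for 10 min to 100 µM kainate with 10 µM glycine, 0.5 mM DTT and 0.5 µCi 45Ca2+. Washed in ice-cold BSS containing 5 mM EGTA, lysed in Triton X-100, radioactivity counted.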

Glutamate NMDA receptor = test: Displacement of [3H]glycine from Gly/NMDA receptor in rat cerebral cortex synaptic membranes; format: cell membranes, Membrane
How it was run: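 Rat cortical synaptic membranes with 8 nM [3H]glycine as ligand, following an earlier published method.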

[2] = molecular target: T1, Glutamate receptor ionotropic, AMPA (Rattus norvegicus, UniProt P19490+P19491+P19492+P19493); test: Displacement of [3H]AMPA from AMPA receptor in rat cerebral cortex synaptic membranes; format: cell membranes, Membrane
How it was run: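 Rat cerebral cortex synaptic membranes with 5 nM [3H]AMPA, following an earlier published method.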

Mus musculus [3] = species on record: Mus musculus; test: Effect on locomotor activity assessed by rotarod test in DBA/2 mice; format: functional
How it was run: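 Rotarod locomotor deficit in DBA/2 mice after ip dosing across 3.3-200 µmol/kg. TD50 by Litchfield-Wilcoxon with 95% confidence limits, at least 32 animals per value.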

Mus musculus [4] = test: Effect on tonic phase of audiogenic seizures in DBA/2 mice after 30 min at 3.3-200 umol/kg, ip; format: functional; conditions: DBA/2, ip, 0.5 h
How it was run: (§2)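 DBA/2 mice, 8-12 g, 22-25 days old, either sex, 10 per group. Dosed ip, vehicle or 3.3-200 µmol/kg, then sound stimulus 30 min later; latency and incidence of each seizure phase scored. ED50 by Litchfield-Wilcoxon, 95% confidence limits, at least 32 animals per value.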

Mus musculus [5] = species on record: Mus musculus; test: Ratio of TD50 over ED50 (clonic phase of audiogenic seizures) in DBA/2 mice; format: functional
How it was run: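 Protective index: rotarod TD50 divided by clonic-phase audiogenic ED50, both from ip-dosed DBA/2 mice fitted by Litchfield-Wilcoxon.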

[6] = molecular target: Glutamate NMDA receptor (Rattus norvegicus) (UniProt P35439+Q00959+Q00960+Q00961+Q62645+Q8VHN2+Q9R1M7); test: Displacement of [3H](+)-MK-801 from rat cortical NMDA ion channel complex at 100 uM; format: protein-complex assay
How it was run: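 Rat cortical membranes washed in 5 mM Tris-HCl pH 7.4 with 0.08% Triton X-100, then pelleted and resuspended through four more cycles. Incubated 120 min at room temperature with 2.5 nM [3H]-(+)-MK-801, glutamic acid and glycine, with or without compound. Bound ligand separated on polyethylenimine-soaked GF/C filters. Nonspecific binding defined with phencyclidine.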

Mus musculus [7] = test: Effect on clonic phase of audiogenic seizures in DBA/2 mice after 30 min at 3.3-200 umol/kg, ip; format: functional; conditions: DBA/2, ip, 0.5 h; how it was run: as §2
[8] = molecular target: T1, Glutamate receptor ionotropic, AMPA; test: Inhibition of kainate induced [45Ca]2+ uptake in rat cerebellar granule cells expressing AMPA receptor; format: functional; how it was run: as §1
[9] = molecular target: T1, Glutamate receptor ionotropic, AMPA; test: Displacement of [3H]CP-526427 from non competitive […] or benzodiazepine binding site of AMPA receptor from rat forebrain
How it was run: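 Adult male Sprague-Dawley rat forebrain membranes (P2 fraction, lysed in Tris acetate) diluted to 0.5 mg protein/mL in 50 mM Tris-HCl pH 7.4. Compound dilution series plus 3 nM [3H]CP-526,427, incubated 20 min at 30 °C, then filtered and counted by scintillation. Nonspecific binding taken with 10 µM unlabeled CP-526,427 or CP-465,022.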

Row | inhibition [1] | IC50 (Glutamate NMDA receptor) | IC50 [2] | inhibition [6] | IC50 [8] | IC50 [9] | Compound | TD50 (Mus musculus [3]) | ED50 (Mus musculus [4]) | Ratio TD50/ED50 (Mus musculus [5]) | ED50 (Mus musculus [7])
1 | 94% | > 100 µM | > 100 µM | 33% | 12 µM | > 10 µM | CC1C(=O)NN=C(c2ccc(N)cc2)c2cc3c(cc21)OCO3 (racemic) | 48.5 µM/kg | 8.3 µmol/kg | 2.4 | 20.2 µmol/kg
2 | inactive |  |  |  |  | > 10 µM | C[C@H]1C(=O)NN=C(c2ccc(N)cc2)c2cc3c(cc21)OCO3 | >100 µM/kg | 7.36 µmol/kg | >1.1 | 88.4 µmol/kg
3 |  |  |  |  | 6 µM | 3.27 µM | C[C@@H]1C(=O)NN=C(c2ccc(N)cc2)c2cc3c(cc21)OCO3 | 34.2 µM/kg | 1.74 µmol/kg | 3.1 | 11 µmol/kg
